According to article PMC3163034 (Digestive diseases and sciences, 2011):
Counter-ions that a name gives are not always drawn.

Key:
[1] = rats; cited from earlier work
[2] = Ussing-chamber permeability across excised mouse intestinal segments; assay type: in vitro ADME, mice; settings: for Peff, Colon (mean ± SD) / Peff, Small intestine (mean ± SD): 1 mg/ml mucosal side, pH 7.4, 37°C
Outline: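 Freshly isolated jejunum and left-sided colon from naive and 7-day DSS-treated mice, mounted with 0.3 cm2 exposed area. Both sides held 5 ml Krebs buffer, pH 7.4, 37°C, gassed with 95% O2/5% CO2. Test compound added mucosally (final 1 mg/ml). Serosal samples taken every 20 min from 0 to 120 min, in triplicate, and measured by LC-MS/MS. Peff = (dC/dt)·V/(A·Co).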

[3] = Blood pressure and heart rate by tail-cuff in DSS mice; assay type: in vivo; settings: transanal treatment, compared to naive group
Outline: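 Mice received DSS in drinking water for 7 days plus daily transanal test compound (100 or 10 mg/kg/day) suspended in ddH2O, 0.25 ml total, via blunt needle. Naive controls received transanal water only. Heart rate and blood pressure were taken by automated noninvasive tail-cuff on DSS day 6, 1 h before (Pre) and 2 h after (Post) transanal dosing. Data are mean ± SD.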

[4] = Plasma levels of orally administered AT1a antagonists in DSS-treated mice; assay type: in vivo; settings: 10 mg/kg; for Cmax at 2 h: mouse, plasma, po
Outline: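 Mice given DSS for 7 days received test compound orally at 10 mg/kg and were killed 2 h later. Plasma was collected by cardiac puncture, diluted tenfold in mobile phase, and quantified by LC-MS/MS on a C18 column (150 × 2.0 mm, 0.2 ml/min). Data are mean ± SD, n = 5.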

[5] = Colonic mucosa and mesenteric blood flow by laser Doppler perfusion imaging; assay type: in vivo, mice; settings: 7 days of DSS, transanal treatment, n = 6; for Colonic blood flow at the mucosal level: naive 1.91 ± 0.26, mean ± SD; for Mesenteric blood flow: naive 2.82 ± 0.23, mean ± SD
Outline: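 After 7 days of DSS in drinking water, with daily transanal test compound (10 or 100 mg/kg/day) or water, and naive controls, mice (n = 6/group) were anesthetized just before harvest. Median laparotomy exposed the mesentery. A […] LDPI beam 12 cm above scanned the mesentery and 2 cm of distal colonic mucosa. Perfusion was normalized to total pixel area (mean ± SD).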

[6] = Normal rat jejunum, Ussing chamber; cited from earlier work
[7] = 2 h after oral administration, DSS mice

Row | Structure (SMILES) | oral 50% effective dose (ED50, blood pressure lowering) [1] [mg/kg] | Peff, Colon (mean ± SD) ([2]; DSS-treated mice (7 days)) [×10⁻⁶ cm/s] | Peff, Small intestine (mean ± SD) ([2]; DSS-treated mice (7 days)) [×10⁻⁶ cm/s] | Peff, Colon (mean ± SD) ([2]; Normal (naive) mice) [×10⁻⁶ cm/s] | Peff, Small intestine (mean ± SD) ([2]; Normal (naive) mice) [×10⁻⁶ cm/s] | permeability coefficient compared to other AT1aR-antagonists ([2]; Ussing chamber, both naive- and DSS-treated specimens) | Heart rate [3] | plasma level compared to candesartan [4, 7] | plasma level compared to losartan [4, 7] | Cmax at 2 h [4] [ng/mL] | Colonic blood flow at the mucosal level [5] | Mesenteric blood flow [5] | Peff, Small intestine [6] [×10⁻⁶ cm/s]
1 | CCCCc1ncc(CO)n1Cc1ccc(-c2ccccc2-c2nn[nH]n2)cc1 [DCL, 2-butyl-1-[[2′-(2H-tetrazol-5-yl)[1,1′-biphenyl]-4-yl]methyl]-1H-imidazole-5-methanol] | > 100 | 2.66 ± 0.96 | 1.52 ± 1.31 | 1.58 ± 1.24 | 1.37 ± 0.15 | threefold to sixfold lower | not significantly different | over tenfold lower | threefold lower | 37.8 ± 26.4 | failed to change | failed to change | –
2 | C[C@H](N[C@@H](CCc1ccccc1)C(=O)O)C(=O)N1CCC[C@H]1C(=O)O [Enalaprilat] | – | – | – | – | – | – | – | – | – | – | – | – | 6e+12
3 | CCOc1nc2cccc(C(=O)O)c2n1Cc1ccc(-c2ccccc2-c2nnn[nH]2)cc1 [candesartan, 2-ethoxy-1-[[2′-(2H-tetrazol-5-yl)[1,1′-biphenyl]-4-yl]methyl]-1H-benzimidazole-7-carboxylic acid] | – | 5.94 ± 4.41 | 3.85 ± 2.03 | 4.13 ± 3.04 | 7.85 ± 5.91 | – | did decline significantly | – | – | 569 ± 188 | 0.92 ± 0.20 | 1.56 ± 0.33 | –
4 | CCCCc1nc(Cl)c(CO)n1Cc1ccc(-c2ccccc2-c2nn[nH]n2)cc1 [losartan, 2-butyl-4-chloro-1-[[2′-(2H-tetrazol-5-yl)[1,1′-biphenyl]-4-yl]methyl]-1H-imidazole-5-methanol, mono-potassium salt] | 0.59 | 5.77 ± 3.37 | 5.24 ± 1.4 | 6.4 ± 5.6 | 4.21 ± 1.67 | – | not significantly different | – | – | 117 ± 87 | 0.88 ± 0.32 | 1.97 ± 0.58 | –
